Source: ChEMBL document CHEMBL5608233, “Fluorescent Peptides Sequester Redox Copper to Mitigate Oxidative Stress, Amyloid Toxicity, and Neuroinflammation” (ACS Med Chem Lett, 2024)
Activity calls are given as the source filed them. The calls are words filed in the database; no cut-off is given here. Residues, ends and D or L forms follow the SMILES beside them. *: point of attachment. X1 = CN(C)c1ccc2c3c(cccc13)C(=O)N(CCN*)C2=O

How the values were obtained:
[1] = Antioxidant activity assessed as inhibition of Cu2+ induced ROS production by measuring decrease in fluorescence intensity in presence of Cu2+ and ascorbate at 10 uM by absorption spectroscopic analysis; format: functional
Method in brief: (§1)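 Ascorbate added first. After 10 min, redox cycling triggered with Cu2+ alone or peptide–Cu2+ premixed in HEPES (50 mM, pH 7.4). Ascorbate consumption followed by absorbance at 265 nm over time.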

[2] = Cytotoxicity against human SH-SY5Y cells assessed as cell viability at 100 uM incubated for 24 hrs by MTT assay relative to control; format: toxicity, cell-based; conditions: read-out: Activity
Method in brief: (§2)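 SH-SY5Y cells exposed to peptide (10–100 μM) for 24 h. Viability by MTT.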

SH-SY5Y [3] = experiment: Cytotoxicity against human SH-SY5Y cells at 100 uM incubated for 24 hrs by MTT assay; format: toxicity, cell-based; method in brief: as §2
[4] = biological target: Amyloid-beta precursor protein (Homo sapiens) (UniProt P05067); experiment: Inhibition of Amyloid beta 42 (unknown origin) aggregation extracted from Escherichia coli BL21 assessed as decrease in Cu2+ induced amyloid beta fibril formation incubated for 48 hrs in presence of Cu2+ by atomic force microscopy
[5] = Metal chelating activity assessed as compound-Fe3+ complex formation by measuring decrease in fluorescence intensity at 50 uM in presence of FeCl3 by UV-Visible fluorescence spectroscopic analysis
Method in brief: (§3)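 Peptide solution at 50 μM mixed 1:1 with Cu2+, Zn2+, Fe3+ or Al3+. NMI emission recorded at λex 450 nm, λem 550 nm, and drop in fluorescence used to indicate complexation. Separate titration with Cu2+ (0–100 μM) into 50 μM peptide used to assess stoichiometry.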

SH-SY5Y [6] = experiment: Neuroprotective activity against amyloid beta 42 induced toxicity in human SH-SY5Y cells assessed as increase in cell viability at 10 uM incubated for 24 hrs by MTT assay (reference value: 55 %); format: functional
Method in brief: (§4)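 SH-SY5Y cells incubated 24 h with Aβ42 fibrils (10 μM) and peptide (10 μM), in the absence or presence of Cu2+ (10 μM). Viability by MTT.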

SH-SY5Y [7] = experiment: Neuroprotective activity against amyloid beta 42 and Cu2+ induced toxicity in human SH-SY5Y cells assessed as increase in cell viability at 10 uM incubated for 24 hrs by MTT assay (reference value: 48 %); format: functional; method in brief: as §4
[8] = Metal chelating activity assessed as compound-Al3+ complex formation by measuring decrease in fluorescence intensity at 50 uM in presence of AlCl3 by UV-Visible fluorescence spectroscopic analysis; method in brief: as §3
[9] = Metal chelating activity assessed as compound-Cu2+ complex formation measured after 2 mins in presence of CuCl2 by UV-Visible fluorescence spectroscopic analysis
Homo sapiens [10] = species: Homo sapiens; experiment: Binding affinity to Amyloid beta 16 (unknown origin) extracted from Escherichia coli BL21 assessed as increase in absorbance band by circular dichroism spectroscopic analysis
[11] = Antioxidant activity assessed as inhibition of Cu2+ induced ROS production by measuring decrease in fluorescence intensity in presence of ascorbate and H2O2 at 10 uM measured after 20 mins by absorption spectroscopic analysis; format: functional
[12] = Antiinflammatory activity in LPS-induced mouse N9 cells assessed as reduction in nitrite production at 10 uM incubated for 24 hrs by griess assay relative to control; format: functional; parameters: scale not given: the % may be the effect or the level left
Method in brief: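 LPS (1 μg/mL)-stimulated N9 microglia treated with peptide at 10 μM. Nitric oxide quantified as nitrite in the medium by Griess assay. Nitrite in LPS-only cells set as 100%. n = 3, one-way ANOVA.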

N9 = experiment: Antiinflammatory activity in LPS-induced mouse N9 cells assessed as reduction in ROS production at 10 uM incubated for 24 hrs by DCFDA staining based analysis; format: functional, cell-based
Method in brief: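 N9 cells treated with LPS (1 μg/mL, 24 h) with or without peptide (10 μM, or a concentration series). ROS read with DCFDA fluorescence. n = 3, one-way ANOVA.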

[13] = Metal chelating activity assessed as compound-Cu2+ complex formation by measuring quenching effect measured after 20 mins in presence of CuCl2 by fluorescence quenching analysis
[14] = biological target: Amyloid-beta precursor protein (Homo sapiens) (UniProt P05067); experiment: Inhibition of Amyloid beta 42 (unknown origin) aggregation extracted from Escherichia coli BL21 assessed as decrease in amyloid beta fibril formation incubated for 48 hrs by atomic force microscopy
[15] = Cytotoxicity against mouse N9 cells at upto 50 uM incubated for 24 hrs by MTT assay; format: toxicity, cell-based; conditions: n9, 24 h
Method in brief: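 N9 microglia given a concentration series of peptide. Viability assessed.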

[16] = Metal chelating activity assessed as compound-Cu2+ complex formation at 50 uM in presence of CuCl2 by UV-Visible fluorescence spectroscopic analysis; method in brief: as §3
Homo sapiens [17] = species: Homo sapiens; experiment: Binding affinity to Amyloid beta 16 (unknown origin) extracted from Escherichia coli BL21 by measuring quenching effect incubated for 15 mins in presence of Cu2+ by fluorescence quenching analysis
[18] = Metal chelating activity assessed as compound-Zn2+ complex formation by measuring decrease in fluorescence intensity at 50 uM in presence of ZnCl2 by UV-Visible fluorescence spectroscopic analysis; method in brief: as §3
[19] = Antioxidant activity assessed as inhibition of Cu2+ induced ROS production by measuring decrease in fluorescence intensity in presence of Cu2+ and ascorbate at 10 uM measured after 10 mins by absorption spectroscopic analysis; format: functional; method in brief: as §1
[20] = Antioxidant activity assessed as inhibition of Cu2+ induced ROS production by measuring decrease in fluorescence intensity in presence of stoichiometric ratio of 1:2 of Cu2+ and ascorbate at 10 uM measured after 10 mins by absorption spectroscopic analysis; format: functional
[21] = Metal chelating activity assessed as compound-Al3+ complex formation by measuring decrease in fluorescence intensity at 25 uM in presence of AlCl3 by UV-Visible fluorescence spectroscopic analysis
[22] = Metal chelating activity assessed as compound-Fe3+ complex formation by measuring decrease in fluorescence intensity at 25 uM in presence of FeCl3 by UV-Visible fluorescence spectroscopic analysis
Homo sapiens [23] = species: Homo sapiens; experiment: Binding affinity to Amyloid beta 16 (unknown origin) extracted from Escherichia coli BL21 assessed as maximal quenching in presence of Cu2+ by fluorescence quenching analysis
[24] = Antioxidant activity assessed as inhibition of Cu2+ induced ROS production by measuring decrease in fluorescence intensity in presence of stoichiometric ratio of 1:1 of Cu2+ and ascorbate at 10 uM measured after 10 mins by absorption spectroscopic analysis; format: functional
[25] = Metal chelating activity assessed as compound-Cu2+ complex formation by measuring decrease in fluorescence intensity at 25 uM in presence of CuCl2 by UV-Visible fluorescence spectroscopic analysis
[26] = biological target: Amyloid-beta precursor protein (Homo sapiens) (UniProt P05067); experiment: Inhibition of Amyloid beta 42 (unknown origin) extracted from Escherichia coli BL21 induced ROS production assessed as decrease in fluorescence intensity at 10 uM incubated for 20 mins in presence of Cu2+ and ascorbate by absorption spectroscopic analysis

Sequence of Amyloid-beta precursor protein (Homo sapiens) (P05067 whole entry): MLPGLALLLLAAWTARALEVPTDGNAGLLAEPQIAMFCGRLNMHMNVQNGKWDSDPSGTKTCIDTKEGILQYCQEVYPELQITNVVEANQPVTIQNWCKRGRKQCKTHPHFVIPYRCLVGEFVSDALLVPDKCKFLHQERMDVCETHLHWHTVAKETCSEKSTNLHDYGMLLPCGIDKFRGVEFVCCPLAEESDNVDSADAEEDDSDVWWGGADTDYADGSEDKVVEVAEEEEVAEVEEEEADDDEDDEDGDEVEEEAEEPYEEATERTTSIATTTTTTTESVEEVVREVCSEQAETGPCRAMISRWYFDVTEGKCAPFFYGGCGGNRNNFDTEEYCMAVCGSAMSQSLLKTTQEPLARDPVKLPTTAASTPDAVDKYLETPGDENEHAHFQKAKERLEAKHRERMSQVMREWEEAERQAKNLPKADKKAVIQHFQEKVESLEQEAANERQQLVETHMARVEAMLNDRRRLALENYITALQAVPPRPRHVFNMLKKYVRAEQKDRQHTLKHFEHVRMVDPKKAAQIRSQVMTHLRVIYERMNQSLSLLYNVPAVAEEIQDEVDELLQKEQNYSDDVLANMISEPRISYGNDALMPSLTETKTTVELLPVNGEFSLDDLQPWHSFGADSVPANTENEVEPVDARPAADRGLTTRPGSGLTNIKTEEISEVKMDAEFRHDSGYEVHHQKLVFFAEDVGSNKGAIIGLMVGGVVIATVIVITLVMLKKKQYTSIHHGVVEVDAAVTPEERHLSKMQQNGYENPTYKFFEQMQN

Compound | inhibition [4] | Activity [5] | Activity [8] | Activity [9] | Activity (Homo sapiens [10]) | inhibition [14] | Activity [16] | viability at 24 h, 100 µM [2] | Activity (SH-SY5Y [3]) | Activity (SH-SY5Y [6]) | Activity (SH-SY5Y [7]) | Activity [11] | Activity [12] | Activity (N9) | Activity [15] | Activity [19] | also measured
CN(C)c1ccc2c3c(cccc13)C(=O)N(CCNC(=O)[C@H](CCC(N)=O)NC(=O)[C@H](CCCCN)NC(=O)[C@@H](N)Cc1c[nH]cn1)C2=O | Active | inactive | inactive | Active | Active | Active | Active | > 90% | Non-Toxic | ~80% | 82% | Active | 85% | Active | Non-Toxic |  | Activity [1]: Active; Activity [13]: Active
CN(C)c1ccc2c3c(cccc13)C(=O)N(CCNC(=O)[C@@H](N)CCC(N)=O)C2=O | inactive |  |  |  |  | Active |  |  |  |  |  |  |  |  |  |  | 
NCCCC[C@H](NC(=O)[C@H](Cc1cnc[nH]1)NC(=O)CN)C(=O)O (H-Gly-His-Lys-OH) | inactive |  |  |  |  | inactive |  |  |  |  |  |  |  |  |  |  | 

Now from value to molecule, other results behind:

inhibition [4] | Activity [5] | Activity [8] | Activity [9] | Activity (Homo sapiens [10]) | inhibition [14] | Activity [16] | Compound | viability at 24 h, 100 µM [2] | Activity (SH-SY5Y [3]) | Activity (SH-SY5Y [6]) | Activity (SH-SY5Y [7]) | Activity [11] | Activity [12] | Activity (N9) | Activity [15] | Activity [19] | also measured
Active | inactive | inactive | Active | Active | Active | Active | CN(C)c1ccc2c3c(cccc13)C(=O)N(CCNC(=O)[C@H](CCC(N)=O)NC(=O)[C@H](CCCCN)NC(=O)[C@H](Cc1c[nH]cn1)NC(=O)[C@@H](Cc1c[nH]cn1)NC(=O)CN)C2=O | > 90% | Non-Toxic | ~80% | 92% |  | 56% | Active | Non-Toxic | Active | Activity (Homo sapiens [17]): Active; Activity [18]: inactive
inactive |  |  | Active | inactive | inactive |  | CN(C)c1ccc2c3c(cccc13)C(=O)N(CCNC(=O)[C@H](CCC(N)=O)NC(=O)[C@H](CCCCN)NC(=O)[C@H](Cc1c[nH]cn1)NC(=O)CNC(=O)CN)C2=O (H-GGHKQ-X1) | > 90% | Non-Toxic | ~80% | 85% | inactive | 70% | Active | Non-Toxic | Active | Activity [20]: inactive; Activity [21]: inactive; Activity [22]: inactive; Activity (Homo sapiens [23]): 65%; Activity [24]: inactive; Activity [25]: Active
Active |  |  |  |  | Active |  | CN(C)c1ccc2c3c(cccc13)C(=O)N(CCNC(=O)[C@H](CCC(N)=O)NC(=O)[C@H](CCCCN)NC(=O)[C@H](Cc1c[nH]cn1)NC(=O)CN)C2=O (H-GHKQ-X1) |  |  |  |  |  |  |  |  |  | inhibition [26]: Active
